In data set [1] the test system is Mus musculus. In words: Brain efflux index in wild type mouse assessed as transport of compound from ipsilateral cerebrum to the circulating blood across the blood-brain barrier at 10 nCi/ml, intracerebral microinjection after 30 mins in presence of 1 mM unlabelled compound relative to wild type. As to conditions: other, 0.5 h.
In data set [2] the test system is Mus musculus. In words: Brain efflux index in wild type mouse assessed as transport of compound from ipsilateral cerebrum to the circulating blood across the blood-brain barrier at 10 nCi/ml, intracerebral microinjection after 30 mins in presence of 50 mM unlabelled compound relative to wild type. As to conditions: other, 0.5 h.
Data set [3] concerns Mus musculus. The experiment in a line: Brain efflux index in wild-type mouse assessed as transport of compound from ipsilateral cerebrum to the circulating blood across the blood-brain barrier at 10 nCi/ml, intracerebral microinjection after 30 mins in presence 100 mM benzylpenicillin OAT inhibitor. As to conditions: other, 0.5 h.
The subject of data set [4] is Mus musculus. In words: Brain efflux index in wild type mouse assessed as transport of compound from ipsilateral cerebrum to the circulating blood across the blood-brain barrier at 10 nCi/ml, intracerebral microinjection after 30 mins in presence 100 mM benzylpenicillin OAT inhibitor relative to wild type. Conditions: other, 0.5 h.
The nature of data set [5]: Elimination half life in mouse brain at 10 nCi/ml, icv. As to conditions: icv or intrathecal, read-out: beta t1/2 (converted). The class given is ADME, organism-based. In short, it runs like this: (§1)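 Intracerebral microinjection into the S2 cortex of anaesthetized mice, 0.2 µL of [3H]-drug (10 nCi/ml) with [14C]-carboxyl-inulin in ECF buffer. Ipsilateral cerebrum radioactivity was followed over time, up to 60 min for methotrexate. Elimination rate constant keff came from regression of percent remaining versus time, and half-life from keff. n=3-4.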

Data set [6] has as its system Mus musculus. In words: Brain efflux index in wild-type mouse assessed as transport of compound from ipsilateral cerebrum to the circulating blood across the blood-brain barrier at 10 nCi/ml, intracerebral microinjection after 30 mins in presence 100 mM probenecid OAT inhibitor. Conditions: other, 0.5 h.
A short description of data set [7]: Drug uptake in mouse brain ipsilateral cerebrum assessed as radiolabelled compound after 30 mins at 0.1 uM, intracerebral microinjection in presence 100 mM probenecid OAT inhibitor. The class given is ADME, tissue-based. As to conditions: in vivo, other, 0.5 h. In outline: (§2)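 Male C57BL/6 wild-type mice under ketamine 100 mg/kg plus xylazine 10 mg/kg i.p., on a stereotaxic frame. 0.2 µL was injected over 2 min into the S2 cortex, 3.8 mm lateral to bregma and 2.5 mm deep. Injectate: [3H]-drug plus [14C]-carboxyl-inulin, 10 nCi/ml each, in ECF buffer pH 7.4. Needle held 4 min. Ipsilateral cerebrum harvested at 30 min and counted by scintillation. Retention normalized to inulin. n=3-4.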

Data set [8] has as its system Mus musculus. The experiment in a line: Brain efflux index in wild type mouse assessed as transport of compound from ipsilateral cerebrum to the circulating blood across the blood-brain barrier at 10 nCi/ml, intracerebral microinjection after 30 mins. Format: ADME, organism-based. As to conditions: other, 0.5 h. In short, it runs like this:
(§3)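 Intracerebral microinjection under ip ketamine (100 mg/kg)/xylazine (10 mg/kg). Stereotaxic needle at 3.8 mm lateral to bregma, 2.5 mm deep, into S2 cortex. 0.2 µL [3H]-drug (10 nCi/ml) with [14C]-carboxyl-inulin (10 nCi/ml) in ECF buffer pH 7.4 given over 2 min. Ipsilateral cerebrum taken at set times, homogenised in 5% BSA and counted by scintillation. Retained/injected ratio normalised to inulin; n=3-4.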

The subject of data set [9] is Mus musculus. In words: Brain efflux index in Bcrp1 deficient mouse assessed as transport of compound from ipsilateral cerebrum to the circulating blood across the blood-brain barrier at 10 nCi/ml, intracerebral microinjection after 30 mins relative to wild type. As to conditions: other, 0.5 h. Format: ADME, organism-based. In outline:
as §3

In data set [10] the test system is Brain. In words: Efflux clearance mouse brain measured per gm of tissue at 0.3 uCi/ml by in vitro brain slice uptake technique. Format: ADME.
The subject of data set [11] is Mus musculus. The experiment in a line: Brain efflux index in wild-type mouse assessed as transport of compound from ipsilateral cerebrum to the circulating blood across the blood-brain barrier at 10 nCi/ml, intracerebral microinjection after 30 mins in presence of 1 mM unlabelled compound. Conditions: other, 0.5 h.
The nature of data set [12]: Drug uptake in mouse brain ipsilateral cerebrum assessed as radiolabelled compound after 30 mins at 0.1 uM, intracerebral microinjection in presence of 1 mM unlabelled compound. The class given is ADME, tissue-based. Conditions: in vivo, other, 0.5 h. In short, it runs like this: as §2
Data set [13] has as its system Mus musculus. In words: Brain efflux index in Mrp2 deficient mouse assessed as transport of compound from ipsilateral cerebrum to the circulating blood across the blood-brain barrier at 10 nCi/ml, intracerebral microinjection after 60 mins. Conditions: other, 1 h. The class given is ADME, organism-based. In outline: as §3
A short description of data set [14]: Drug uptake in mouse brain ipsilateral cerebrum assessed as radiolabelled compound after 30 mins at 0.1 uM, intracerebral microinjection in presence of 50 mM unlabelled compound. The class given is ADME, tissue-based. Conditions: in vivo, other, 0.5 h. In short, it runs like this:
as §2

Data set [15] can be described thus: Drug uptake in mouse brain ipsilateral cerebrum assessed as radiolabelled compound after 30 mins at 0.1 uM, intracerebral microinjection. Format: ADME, tissue-based. As to conditions: in vivo, other, 0.5 h. In short, it runs like this:
as §2

A short description of data set [16]: Elimination rate constant mouse brain at 10 nCi/ml.
Data set [17] deals with Mus musculus. In words: Brain efflux index in wild-type mouse assessed as transport of compound from ipsilateral cerebrum to the circulating blood across the blood-brain barrier at 10 nCi/ml, intracerebral microinjection after 30 mins in presence of 50 mM unlabelled compound. As to conditions: other, 0.5 h.
Data set [18] can be described thus: Drug uptake in mouse brain ipsilateral cerebrum assessed as radiolabelled compound after 30 mins at 0.1 uM, intracerebral microinjection in presence 100 mM benzylpenicillin OAT inhibitor. Conditions: in vivo, other, 0.5 h. The class given is ADME, tissue-based. In outline: as §2
The subject of data set [19] is Mus musculus. In words: Brain efflux index in wild type mouse assessed as transport of compound from ipsilateral cerebrum to the circulating blood across the blood-brain barrier at 10 nCi/ml, intracerebral microinjection after 30 mins in presence 100 mM probenecid OAT inhibitor relative to wild type. Conditions: other, 0.5 h.
Data set [20] relates to Mus musculus. The experiment in a line: Brain efflux index in Bcrp1 deficient mouse assessed as transport of compound from ipsilateral cerebrum to the circulating blood across the blood-brain barrier at 10 nCi/ml, intracerebral microinjection after 30 mins. The class given is ADME, organism-based. As to conditions: other, 0.5 h. In outline: as §3
Data set [21] deals with Mus musculus. The experiment in a line: Brain efflux index in Mrp2 deficient mouse assessed as transport of compound from ipsilateral cerebrum to the circulating blood across the blood-brain barrier at 10 nCi/ml, intracerebral microinjection after 30 mins relative to wild type. As to conditions: other, 0.5 h.
Data set [22] has as its system Brain. The experiment in a line: Ratio of efflux clearance to clearance in brain measured in mouse at 0.3 uCi/ml by in vitro brain slice uptake technique. Format: ADME, tissue-based.
Data set [23] in a line: Drug uptake in mouse cerebrum.
Data set [24] relates to Brain. In words: Elimination half life in mouse brain. Format: ADME, tissue-based. As to conditions: in vivo. In outline:
as §1

For the molecule `Nc1nc2[nH]cc(CCc3ccc(C(=O)N[C@@H](CCC(=O)O)C(=O)O)cc3)c2c(=O)[nH]1` [PEMETREXED], the BEI was determined as 57.8% in the data set on Mus musculus [1]; 8.8% with Mus musculus [2]; 12.2% with Mus musculus [3]; 25% with Mus musculus [4]; 27.6% in the data set on Mus musculus [6]; 48.9% in the data set with Mus musculus [8]. Further, the BEI in the data set on Mus musculus [9] was determined as 89.7%; in the data set on Mus musculus [11] it was 28.3%; in the data set with Mus musculus [13] it was 58.3%; in the data set with Mus musculus [17] it was 4.3%; in the data set on Mus musculus [19], 56.5%; with Mus musculus [20], 43.9%. Further, in data set [5], the half-life was 39 min. The Drug uptake turned out to be 72.4% in data set [7]; 71.7% in data set [12]; 95.7% in data set [14]; 51.1% in data set [15]; 90% in [18]. Besides, the CL in the data set on Brain [10] was 11.04 µL/min/g. In data set [16], this molecule had a k el of 0.000297 s⁻¹.

For `CN(Cc1cnc2nc(N)nc(N)c2n1)c1ccc(C(=O)N[C@@H](CCC(=O)O)C(=O)O)cc1` [METHOTREXATE], the BEI was found to be 13.7% in the data set with Mus musculus [3]; 21.4% with Mus musculus [4]; 24.2% in the data set on Mus musculus [6]; 90% in the data set with Mus musculus [21]; 63.8% in the data set on Mus musculus [8]; 72.7% in the data set with Mus musculus [9]. Further, the results for the BEI in the data set on Mus musculus [13], in the data set on Mus musculus [19] and in the data set with Mus musculus [20] were 57.2%, 37.9% and 46.4%, respectively. For the same molecule, the half-life in data set [5] is 28.8 min. The Drug uptake in data set [7] is on record as 75.8%; in data set [15], 36.2%; in [23] it was 3.2%; in [18], 90%. Further, in the data set on Brain [10], the CL is 20.23 µL/min/g. The Ratio with Brain [22] is on record as 0.05. In data set [16], the k el was 0.000397 s⁻¹.

On to `CCCC(CCC)C(=O)O` [VALPROIC ACID], for which the “beta t1/2” value in the data set with Brain [24] worked out at 2 min.

For the origin of these results see ChEMBL document CHEMBL3526028 (Drug Metab Dispos, 2013).
